Screens: PubChem, Broad Institute
RAD54 branch – inhibitors of human RAD54 branch migration | inhibition, % at 10.4 µM | RAD54 Holliday junction branch migration, FAM/BHQ fluorescence | 360,000 tested, 0.14% active | AID 602329 | Q92698;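 active = mean normalized replicate activity at least 40 and at least half of replicates scoring 40 or more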;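 also: 0% = median of neutral control wells and 100% = median of positive control wells; inhibitors cause a drop in the FAM fluorescence signal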
Ecoli rRNA inh – selective bacterial rRNA inhibition in E. coli | E. coli WT GFP vs humanized-ribosome RFP mutants, fluorescence, 24 h; active compounds read low; DMSO median 0, no signal -100 | GFP signal change (wild-type ribosome), % (test concentration not listed) | 350,000 tested, 1.6% active;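 active = significant combined selectivity score with lowered wild-type GFP, culture density cut under 30%, mutant RFP and density less affected; inactive = any of these conditions unmet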
E-selectin induc – induces E-selectin expression in human endothelial cells; P16581; HUVEC E-selectin immunofluorescence imaging; normalized: neutral wells 0, TNF-alpha wells 100; activation, % at 7.58 µM; 260,000 tested, 0.37% active; AID 686992;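 active = mean E-selectin-positive cell signal at least 10% of the positive control, reached in at least 60% of replicates, without over 20% cell loss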
Target sequence (P16581 whole entry, looked up): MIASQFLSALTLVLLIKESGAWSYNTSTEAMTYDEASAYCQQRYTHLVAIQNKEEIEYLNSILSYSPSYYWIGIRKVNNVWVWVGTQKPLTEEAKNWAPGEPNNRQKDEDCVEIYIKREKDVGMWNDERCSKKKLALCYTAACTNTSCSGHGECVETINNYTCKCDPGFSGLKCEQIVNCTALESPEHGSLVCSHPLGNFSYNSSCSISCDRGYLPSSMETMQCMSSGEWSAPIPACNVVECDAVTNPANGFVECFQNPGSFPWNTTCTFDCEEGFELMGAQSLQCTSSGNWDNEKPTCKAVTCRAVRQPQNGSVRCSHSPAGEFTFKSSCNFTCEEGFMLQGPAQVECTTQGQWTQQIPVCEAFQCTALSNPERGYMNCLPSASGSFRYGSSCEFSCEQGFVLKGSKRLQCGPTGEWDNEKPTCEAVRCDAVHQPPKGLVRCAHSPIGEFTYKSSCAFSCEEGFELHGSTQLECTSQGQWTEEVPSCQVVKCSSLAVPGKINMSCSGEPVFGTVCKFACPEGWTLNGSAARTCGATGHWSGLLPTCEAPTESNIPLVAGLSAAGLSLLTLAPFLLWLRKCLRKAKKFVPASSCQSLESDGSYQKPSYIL
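Read-out: % PE-positive cells | Test system: HUVEC | Doses: One compound dose added by pin transfer | Buffer or medium: EGM-2 over gelatin coat | Signal: Immunofluorescence imaging | Benchmarks: TNF-alpha, DMSO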
RAD52 anneal inh – RAD52 (human) annealing inhibition; 360,000 tested, 0.46% active; recombinant RAD52 DNA annealing, FRET fluorescence; AID 651710; inhibition, % at 18.7 µM;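 active = every replicate showing at least 50% inhibition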
PglD DTNB – blocks C. jejuni PglD acetyltransferase activity; inhibition, % at 12.5 µM; 360,000 tested, 0.098% active; purified PglD enzyme, DTNB colorimetric CoA detection; in the data active = inhibition above about 16%, passing the limit was not always enough
Xi reactivation – X-chromosome reactivation activator; activation, % at 7.58 µM; XiGFP mouse fibroblasts, % GFP-positive cells imaging, 3 d; cells co-treated with 5-aza-dC sensitizer; scaled so ellipticine positive control = 100%; 360,000 tested, 0.055% active;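 active = mean normalized replicate activation at least 10% and every replicate at or above 10%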;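 also: 0% = median of on-plate neutral control wells and 100% = ellipticine 6 µM median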
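Material: XiGFP fibroblasts, SV40-immortalized; Buffer or medium: DMEM containing 5-aza-dC; Compound dosing: single point; Times: 3 days compound exposure.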
Starred values were filed as active, the others as inactive; . = not tested or not shown; ! = not active in a repeat. Only some compounds are listed: those with a hit (about 2% of all), similar ones and a draw of the others.

SMILES	RAD54 branch	Ecoli rRNA inh	E-selectin induc	RAD52 anneal inh	PglD DTNB	Xi reactivation
Cc1ccc(S(=O)(=O)N(C)C[C@H]2Oc3ccc(NC(=O)NC4CCCCC4)cc3C(=O)N([C@@H](C)CO)C[C@H]2C)cc1	2	-2	0	7	0	0
Cc1ccccc1S(=O)(=O)N1CCCCN2[C@H](C1)[C@@H](c1ccc(C#CCN(C)C)cc1)[C@@H]2CO	-5	-5	0	60*	0	0
COc1cccc(OC)c1OCCCOc1cccc2cccnc12	-6	-29*	-1	-1	-1	0
COc1ccccc1/C=C/C(=O)NCC(=O)N/N=C/c1ccccc1	.	-11	.	-12	.	0
Cc1cc(C)nc(NN=C2CCCC2)n1	.	.	1	.	.	0
COc1ccc2c3c(n(C)c2c1)[C@H](CO)N(C(=O)c1ccccn1)CC31CN(C)C1	.	3	0	0	.	0
COC(=O)CC1=C(c2ccc([N+](=O)[O-])cc2)CCC1=O	2	-19*	0	-1	2	0
COc1ccccc1N(CC(=O)NCCSc1ccccc1)S(C)(=O)=O	-3	.	.	.	3	.
CO[C@@H]1CN(C)C(=O)c2cc(NS(C)(=O)=O)ccc2OC[C@H](C)N(Cc2nccs2)C[C@@H]1C	3	-1	0	-1	-1	0
COc1ccc(/C=N/NC(=O)c2cccnc2)cc1CN1CCCc2ccccc21	.	-28*	.	-6	.	0
COC(=O)c1cc2c(c3c4cc(F)ccc4n(S(=O)(=O)c4cccc(C)c4)c13)C(=O)N(Cc1ccccc1OC)C2	.	4	0	-34	.	0
COc1ccccc1-c1ccc(C2[C@@H]3CN(S(=O)(=O)c4ccccc4)C[C@H]2N3)cc1 (stereo partly specified)	.	-55	0	55*	.	0
O=C(COc1ccc(Cl)cc1)NCCCNC(=O)c1cnccn1	4	4	34*	-7	-8	0
CCCN1[C@H](C(=O)NCCc2cn(C)cn2)[C@@H](CO)[C@@H]2Cn3c(ccc(-c4ccccc4)c3=O)[C@@H]21	11	2	0	-17	0	1
Cc1ccc(C2=NS(=O)(=O)N(C)C(C(=O)NC3CCCCC3)=C2)cc1	0	-4	.	-4	2	0
O=S(=O)(c1ccc(F)cc1)N1CCc2ccccc21	-15	2	.	-275	2	0
CCN1[C@@H]2c3ccc(-c4ccccc4OC)c(=O)n3C[C@@H]2[C@@H](CO)[C@@H]1C(=O)NCc1ccccc1	1	-3	-1	-1	-1	0
O=C(C[C@@H]1C=C[C@H](NC(=O)c2cccc(F)c2)[C@H](CO)O1)Nc1nccs1	-1	-2	0	-32	-11	0
N#C/C(=C\c1ccc(N2CCCCC2)o1)C(=O)Nc1cccc(Br)c1	.	.	.	.	.	94*
O=C(CSc1ncn[nH]1)c1cccc([N+](=O)[O-])c1	.	5	38*	-8	.	0
Cc1ccc(S(=O)(=O)N2C[C@@H]3N[C@H](C2)C3c2ccc(-c3cccc(C#N)c3)cc2)cc1 (stereo partly specified)	.	0	0	82*!	.	0
O=C(C[C@@H]1CC[C@H]2NC[C@H](O)COC[C@@H]2O1)NCCc1ccncc1	7	1	1	-2	3	0
CN(c1ccccc1)S(=O)(=O)c1ccccc1Br	-2	-38*	0	-6	5	0
Cc1ccc(OCCOc2cccc3ccc(C)nc23)c([N+](=O)[O-])c1	-2	-21*	2	-6	-1	0
CN(/N=C/Cc1nnnn1-c1ccc(Cl)cc1)c1ccccc1	.	-22*	.	-4	.	0
SMILES	RAD54 branch	Ecoli rRNA inh	E-selectin induc	RAD52 anneal inh	PglD DTNB	Xi reactivation
NNC(=O)c1c[nH]c2ccc(OCc3ccccc3)cc12	.	-27*	.	-24	.	0
CO[C@@H]1CN(C)C(=O)c2ccc(NC(=O)Nc3cc(Cl)cc(Cl)c3)cc2OC[C@H](C)NC[C@@H]1C	8	-2	0	58*	-2	0
CCN1C(=O)[C@H]2[C@@H](c3ccc(C)cc3)N[C@]3(CCCN(Cc4ccc(C)cc4)C3=O)[C@H]2C1=O	2	.	.	4	3	0
Cc1ccc(N/C=C/C(=O)c2cccs2)cc1C	2	-20*	.	-35	-1	0
COc1ccc(-n2c(N)c(C(=O)NCc3ccco3)sc2=S)cc1	-8	.	.	.	2	.
CC(C)NC(=O)Nc1ccc2c(c1)CC(=O)N([C@H](C)CO)C[C@@H](C)[C@@H](CN(C)Cc1ccc(Cl)c(Cl)c1)O2	-30	-10	47*	-9	-8	0
CCOC(=O)C1CCCN(C(=O)C(=O)Nc2ccc3nc4n(c(=O)c3c2)CCCCC4)C1 (stereo unspecified)	7	-17*	13	-7	1	0
CO[C@H]1CN(C)C(=O)c2ccc(NS(=O)(=O)c3ccccc3)cc2OC[C@H](C)N(Cc2nccs2)C[C@H]1C	6	-3	0	8	0	0
COc1ccccc1/C=C/C(=O)Nc1ccc(S(=O)(=O)Nc2cc(C)on2)cc1	-10	-35*	0	-16	0	0
C[C@@H]1CCCCO[C@@H](CN(C)Cc2ccccc2)[C@H](C)CN([C@@H](C)CO)C(=O)c2cc(NS(=O)(=O)c3ccccc3)ccc2O1	4	2	0	4	-1	0
CN(CC(=O)Nc1cccc(F)c1)C(=O)CCCc1c[nH]c2ccccc12	-6	-26*	1	-7	3	0
Fc1ccc(CNC(=S)NCc2ccc(F)cc2)cc1	.	-31*	2	-16	.	0
COc1cc(OC)cc(N(C(=O)c2snc(C(N)=O)c2N)C(C(=O)NCC2CCCO2)c2ccc(C)o2)c1 (stereo unspecified)	-4	-1	44*	-21	0	0
Cc1nn(-c2ccccc2)c(Cl)c1/C=C1\SC(=S)N(CCCCCC(=O)O)C1=O	.	-32*	.	-11	.	0
C[C@@H]1CN([C@@H](C)CO)C(=O)c2cccc(NC(=O)c3ccc(-c4nccs4)cc3)c2O[C@H]1CN(C)Cc1ccc(C(F)(F)F)cc1	.	-5	-2	.	.	0
CC(=O)Nc1ccc2c(c1)C(=O)N(C)[C@@H]1CC[C@H](CC(=O)NCc3ccc4c(c3)OCO4)O[C@H]1CO2	4	1	0	.	0	0
COc1ccc2[nH]c3c(NCCC4=CCCCC4)ncnc3c2c1	.	-54*	-2	-5	.	0
Nc1nc(NCc2ccccc2)nc(NCc2ccccc2)c1[N+](=O)[O-]	-4	.	.	.	3	0
O=C(Nc1ccccc1)C1=C[C@@H](c2ccc3c(c2)Cc2ccccc2-3)C[C@@H](OCCCCO)O1	11	.	.	52*	-4	.
